# Experimental data published in PMC4524557 (RSC advances, 2015).
# Assays:
# [1] = test system: S. aureus USA300 biofilms; assay: Inhibition of biofilm formation; format: cell-based, Staphylococcus aureus; details: USA300, between 3.1 and 12.5 μM
# [2] = test system: Staphylococcus aureus USA300; assay: MIC determination; format: cell-based; details: USA300, read-out: MIC SA
# [3] = test system: S. aureus USA200 biofilms; assay: Disruption of established 24 h biofilms; format: cell-based, Staphylococcus aureus; details: USA200, at 6.25 μM
# [4] = test system: Staphylococcus aureus UAMS-1; assay: MIC determination; format: cell-based; details: UAMS1, read-out: MIC UAMS-1
# [5] = test system: S. aureus USA400 biofilms; assay: Inhibition of biofilm formation; format: cell-based, Staphylococcus aureus; details: USA400, all tested concentrations from 1.56 to 12.5 μM
# [6] = test system: Staphylococcus aureus Mu50; assay: MIC determination; format: cell-based; details: MU50, read-out: MIC Mu50
# [7] = test system: S. aureus UAMS-1 biofilms; assay: Disruption of established biofilms; format: cell-based, Staphylococcus aureus; details: UAMS-1, at 6.25 μM
# [8] = test system: biofilm; details: lower concentrations ineffective; cited from earlier work
# [9] = test system: Staphylococcus aureus USA200; assay: MIC determination; format: cell-based; details: USA200, read-out: MIC USA200
# [10] = test system: S. aureus USA400 biofilms; assay: Disruption of established 24 h biofilms; format: cell-based, Staphylococcus aureus
# [11] = test system: Staphylococcus aureus USA400; assay: MIC determination; format: cell-based; details: USA400, read-out: MIC USA400
# [12] = test system: Klebsiella pneumoniae; assay: MIC determination; format: cell-based; details: K. pneumoniae
# [13] = test system: S. aureus USA300 biofilms; assay: Disruption of established 24 h biofilms; format: cell-based, Staphylococcus aureus; details: USA300 24 h biofilm
# Outline: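 USA300 from log phase was grown in wells for 24 h at 37°C to form biofilms, then washed with saline. The 10X test compound, alone or with daptomycin or vancomycin, was added with fresh TSB for another 24 h at 37°C. In combinations the test compound ran 1.56-0.20 µM and the antibiotic 6.25-0.78 µM. Daptomycin medium had 2 mM Ca2+. Wells got fresh TSB plus XTT for 2 h at 37°C, then A450 was read as % of untreated biofilm.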
# [14] = test system: Pseudomonas aeruginosa PAO1; assay: MIC determination; format: cell-based; details: PAO1, read-out: MIC PA
Compound,inhibition of biofilm growth [1] [%],MIC [2] [µM],established biofilms disrupted [3] [%],MIC [4] [µM],inhibition of biofilm formation [5] [%],MIC [6] [µM],established biofilms disrupted [7],concentration with anti-biofilm activity [8] [mg/mL],MIC [9] [µM],concentration disrupting established biofilms [10] [µM],MIC [11] [µM],MIC KP [12] [µM],biofilm disruption alone ([13]; 3.1 μM vancomycin by itself),biofilm disruption by combination ([13]; 3.1 μM vancomycin with 0.20 μM C14-RRR),MIC [14] [µM]
CCCCCCCCCC(=O)N[C@@H](Cc1c[nH]c2ccccc12)C(=O)N[C@H](CC(N)=O)C(=O)N[C@@H](CC(=O)O)C(=O)N[C@@H]1C(=O)NCC(=O)N[C@@H](CCCN)C(=O)N[C@@H](CC(=O)O)C(=O)N[C@H](C)C(=O)N[C@@H](CC(=O)O)C(=O)NCC(=O)N[C@H](CO)C(=O)N[C@@H]([C@H](C)CC(=O)O)C(=O)N[C@@H](CC(=O)c2ccccc2N)C(=O)O[C@@H]1C [Daptomycin],80,0.78,80,> 12.5,100,3.1,~ 70%,5,0.78,6.2 to 12.5,0.78,–,–,–,–
CN[C@H](CC(C)C)C(=O)N[C@H]1C(=O)N[C@@H](CC(N)=O)C(=O)N[C@H]2C(=O)N[C@H]3C(=O)N[C@H](C(=O)N[C@H](C(=O)O)c4cc(O)cc(O)c4-c4cc3ccc4O)[C@H](O)c3ccc(c(Cl)c3)Oc3cc2cc(c3O[C@@H]2O[C@H](CO)[C@@H](O)[C@H](O)[C@H]2O[C@H]2C[C@](C)(N)[C@H](O)[C@H](C)O2)Oc2ccc(cc2Cl)[C@H]1O [Vancomycin],80,0.78,80,> 12.5,100,1.56,~ 70%,–,0.35,6.2 to 12.5,0.78,> 25,unable to completely disrupt the biofilm,disrupt nearly all the biofilms,> 25
